In PubChem BioAssay one finds viability, differential viability (reversal) and inhibition data, which are given here for twelve molecules.

Test [1] can be described thus: reduced viability of SK-BR-3 breast cancer cells – cell-based, 24 h, human, pilot screen (AID 572;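 active means viability at or below 10% of carrier control in both of two separate runs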;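 further: compound exposure lasted between 18 and 24 h rather than exactly 24 h; 100% = carrier-treated control wells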). The following applies: SK-BR-3 viability, CellTiter-Glo luminescence, at 10 µM, stronger effect = lower value. (In general: ATP-based viability assays read luminescence as a measure of living cells.)
Test [2] is described as follows: HUVEC growth inhibition – cell-based, human, primary screen (AID 575;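 active means viability at or below 30% in both replicate assays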;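 further: 100% = median of untreated cell wells with 0.1% DMSO on each plate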). The following applies: HUVEC proliferation, CellTiter-Glo luminescence, 72 h; at 10 µM; stronger effect = lower value. A digest of the protocol:
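Assay system: Primary human umbilical vein endothelial cells | Quantity: 1250 cells per well | Medium: Supplemented EBM, 2% fetal bovine serum | Detection: CellTiter-Glo luminescence measuring cellular ATP | Read-out: % viability vs DMSO wells | Plate: Collagen-coated 384-well format | Times: 72 h exposure, 37 °C, 5% CO2, 30 min RT equilibration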

Test [3] can be described thus: H69AR cell proliferation blockers – human, duplicate replicates, primary screen (AID 580).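 Further: 100% = mean luminescence of untreated wells and 0% = no signal.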 The following applies: H69AR lung tumor cells viability, ATP luminescence, 72 h; at 10 µM; stronger effect = lower value.
A short description of test [4]: MRP1 drug-resistance reversers in H69AR cells – cell-based, doxorubicin co-treatment, pilot screen (AID 601;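 active means viability loss from added drug above about 55%, and viability with drug at most 40%, in both replicates, limit read from the data, passing the limit was not always enough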). The note with it: CellTiter-Glo, 72 h, at 10 µM; for differential viability (reversal): stronger effect = higher value.
A short description of test [5]: yeast transport mutant growth inhibition pilot in 384-well plates, post-Golgi transport modulator project (AID 636; in the data active means inhibition above about 31%). The following applies: absorbance 615 nm, about 18 h, stronger effect = higher value.
Test [6] can be described thus: growth suppression of yeast trafficking mutant, preliminary HTS, modulators of trafficking downstream of Golgi apparatus project, 1536-format plate, OD 615 nm (AID 637; in the data active means inhibition above about 30%). The following applies: yeast transport mutant growth, absorbance 615 nm, 18 h; stronger effect = higher value.
Where [7] appears, read: H69AR cells + 2 uM doxorubicin, measured here: viability with 2 uM doxorubicin, stronger effect = lower value.
Setting [8] is: H69AR cells, compound alone cytotoxicity.

The source made the active and inactive calls.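 How the source made its calls, unless noted: active means viability at or under a set limit in both replicates, limit being median viability minus 3 SD (cut at about 48% in these data, passing the limit was not always enough); inconclusive means at or under the limit in just one replicate; inactive means at or above the limit in both replicates.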

As for `Cc1ccc(-c2nn(-c3ccccc3)cc2/C=C(\C#N)c2cccc(C#N)c2)o1`, the viability in test [1] was 71% (inactive); in test [2] it was 92% (inactive); in test [3], 71.6% (inactive); in test [4] (setting [7]), 73.3%; in test [4] (setting [8]) it was 71.6%. In test [4] (H69AR cells + 2 uM doxorubicin), the differential viability (reversal) was -1.65% (inactive). Moreover, the inhibition is -9.32% (inactive) in test [5] and 5.27% (inactive) in test [6].

Take `Cc1[nH]nc2c1C(CCc1ccccc1)C(C#N)=C(N)O2` (stereo unspecified): the viability was 104% (inactive) in test [1]; 94.2% (inactive) in test [2]; 90.2% (inactive) in test [3]; 92.9% in test [4] (setting [7]); 90.2% in test [4] (setting [8]). Besides, the differential viability (reversal) in test [4] (H69AR cells + 2 uM doxorubicin) was -2.73% (inactive). Besides, the figures for the inhibition in test [5] and in test [6] were 4.11% (inactive) and 15.8% (inactive), respectively.

With `CCN(CC)S(=O)(=O)c1cccc(-c2nnc(SCCOc3ccccc3C)o2)c1`, the viability in test [1] is 75% (inactive); in test [2], 89% (inactive); in test [3], 87.9% (inactive); in test [4] (setting [7]), 69.3%; in test [4] (setting [8]), 87.9%. Moreover, the differential viability (reversal) in test [4] (H69AR cells + 2 uM doxorubicin) was 18.7% (inactive). Besides, the inhibition in test [5] was -2.6% (inactive); in test [6] it was 8.36% (inactive).

In the case of `CN(C)C(=O)Oc1ccc[n+](C)c1`, the viability in test [1] is 92% (inactive); in test [2] it was 102% (inactive); in test [3], 87% (inactive); in test [4] (setting [7]) it was 81.6%; in test [4] (setting [8]), 87%. In addition, in test [4] (H69AR cells + 2 uM doxorubicin), the differential viability (reversal) is 5.36% (inactive). Further, the inhibition in test [5] was -1.17% (inactive); in test [6], -2.33% (inactive).

Regarding `O=C(CNCC1CCCO1)Nc1ccccc1-n1cccc1` (stereo unspecified), the viability in test [1] was 80% (inactive); in test [2] it was 106% (inactive); in test [3], 95.7% (inactive); in test [4] (setting [7]), 90.6%; in test [4] (setting [8]) it was 95.7%. In test [4] (H69AR cells + 2 uM doxorubicin), the differential viability (reversal) was 5.03% (inactive). Besides, the inhibition in test [5] was -8.38% (inactive); in test [6] it was -2.36% (inactive).

On to `CC(C)c1cc(C(=O)Nc2cccnc2)no1`, for which the viability in test [1] is 110% (inactive); in test [2], 105% (inactive); in test [3], 97.3% (inactive); in test [4] (setting [7]) it was 98.2%; in test [4] (setting [8]) it was 97.3%. Also, in test [4] (H69AR cells + 2 uM doxorubicin), the differential viability (reversal) is -0.865% (inactive). The inhibition in test [5] was -7.73% (inactive); in test [6], -0.18% (inactive).

In the case of `CC(C)CC1NC(=O)N(CC(=O)N2CCN(S(=O)(=O)c3ccc(Cl)cc3)CC2)C1=O` (stereo unspecified), the viability is 97% (inactive) in test [1]; 91.7% (inactive) in test [2]; 96.4% (inactive) in test [3]; 116% in test [4] (setting [7]); 96.4% in test [4] (setting [8]). In addition, the differential viability (reversal) in test [4] (H69AR cells + 2 uM doxorubicin) was -19.2% (inactive). The inhibition in test [5] was 0% (inactive); in test [6], 5.83% (inactive).

For the molecule `CS(=O)(=O)N(CC(=O)NCCSCc1cccc(Cl)c1)c1ccc2c(c1)OCO2`, the viability in test [1] is 94% (inactive); in test [2], 97.9% (inactive); in test [3] it was 93.4% (inactive); in test [4] (setting [7]), 97.8%; in test [4] (setting [8]), 93.4%. Further, in test [4] (H69AR cells + 2 uM doxorubicin), the differential viability (reversal) is -4.33% (inactive). For the same molecule, the values for the inhibition in test [5] and in test [6] were -2.21% (inactive) and -2.62% (inactive), respectively.

With `Cc1cc(NS(=O)(=O)c2ccc(NC(=O)COc3ccc(Cl)cc3)cc2)no1`, the viability in test [1] was 100% (inactive); in test [2] it was 107% (inactive); in test [3] it was 84.1% (inactive); in test [4] (setting [7]), 85.2%; in test [4] (setting [8]), 84.1%. Also, in test [4] (H69AR cells + 2 uM doxorubicin), the differential viability (reversal) was -1.13% (inactive). The inhibition was -9.32% (inactive) in test [5] and -5.27% (inactive) in test [6].

For the molecule `Cc1occc1-c1nc(-c2ccncc2)no1`, the viability in test [1] was 79% (inactive); in test [2], 83.2% (inactive); in test [3], 95.4% (inactive); in test [4] (setting [7]), 92.5%; in test [4] (setting [8]), 95.4%. Further, the differential viability (reversal) in test [4] (H69AR cells + 2 uM doxorubicin) is 2.9% (inactive). The inhibition in test [5] is 0.96% (inactive); in test [6] it was -8.87% (inactive).

As for `CC(C)(C)NCC(O)COc1cccc2c1C[C@H](O)[C@H](O)C2` (stereo partly specified), the viability in test [1] was 82% (inactive); in test [2] it was 85.3% (inactive); in test [3], 97.1% (inactive); in test [4] (setting [7]) it was 92.8%; in test [4] (setting [8]) it was 97.1%. The differential viability (reversal) in test [4] (H69AR cells + 2 uM doxorubicin) was 4.26% (inactive). Besides, the inhibition in test [5] is 2.86% (inactive); in test [6], 1.83% (inactive).

In the case of `CCC(=O)Nc1ccc(NC(=O)c2ccccn2)cn1`, the viability in test [1] is 87% (inactive); in test [2], 103% (inactive); in test [3], 98.2% (inactive); in test [4] (setting [7]), 84.6%; in test [4] (setting [8]) it was 98.2%. Moreover, the differential viability (reversal) in test [4] (H69AR cells + 2 uM doxorubicin) is 13.6% (inactive). The figures for the inhibition in test [5] and in test [6] were -5.47% (inactive) and -8% (inactive), respectively.

As a reminder, the viability is a read-out of living cells in per cent, often relative to untreated cells. As usually defined, the inhibition is the drop in the measured response relative to a control, in per cent.
